This is a sample that favours compounds with a hit; in the whole collection about 2% have one here.
Runt-SMMHC FRET: inhibitors of human RUNX1 Runt domain binding to CBFb-SMMHC; Cerulean-Runt/Venus-CBFb-SMMHC FRET ratio 530/480, 1 h; inhibition, % at 20 µM; hit rate 0.74% among 220,000; AID 1434;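 active = mean inhibition across duplicate retests at 20 µM reaching about 50%, limit read from the data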;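 note: 0% = DMSO wells and 100% = wells with excess untagged CBFb-SMMHC; inhibitors lower the FRET ratio by blocking Runt binding to CBFb-SMMHC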
Target sequence (Q01196 whole entry, looked up, the tested form may be a part): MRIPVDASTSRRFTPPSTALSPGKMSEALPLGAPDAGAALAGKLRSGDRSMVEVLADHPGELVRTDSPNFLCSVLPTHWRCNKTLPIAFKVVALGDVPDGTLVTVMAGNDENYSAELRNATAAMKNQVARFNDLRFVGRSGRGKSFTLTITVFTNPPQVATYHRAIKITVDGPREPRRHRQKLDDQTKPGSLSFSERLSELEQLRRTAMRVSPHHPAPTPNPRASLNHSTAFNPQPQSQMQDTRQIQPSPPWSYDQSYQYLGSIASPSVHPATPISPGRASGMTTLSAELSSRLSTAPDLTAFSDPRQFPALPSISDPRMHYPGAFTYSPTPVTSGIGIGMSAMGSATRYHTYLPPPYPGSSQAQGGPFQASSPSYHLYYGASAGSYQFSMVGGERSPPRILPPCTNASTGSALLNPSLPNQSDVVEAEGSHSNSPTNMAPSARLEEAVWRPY
Target sequence (Q13951 whole entry, looked up, the tested form may be a part): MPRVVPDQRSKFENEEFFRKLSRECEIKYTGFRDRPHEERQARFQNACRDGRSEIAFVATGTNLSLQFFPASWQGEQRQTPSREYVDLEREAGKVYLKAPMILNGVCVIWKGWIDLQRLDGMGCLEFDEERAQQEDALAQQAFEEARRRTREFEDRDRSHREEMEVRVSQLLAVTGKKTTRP
Runt-CBFb FRET: Runt domain-CBFb interaction inhibition. inhibition, % at 20 µM. Cerulean-Runt/Venus-CBFb FRET ratio 530/480, 1 h. hit rate 0.46% among 220,000. Q01196+Q13951. AID 1496;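 active = inhibition over about 50% at 20 µM in the single-dose screen, limit read from the data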;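 note: 0% = DMSO wells and 100% = excess unlabeled CBFb competitor control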
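Schedule: protein complex preformed 1 h, compound exposure 1 h, room temperature, dark; test system: Cerulean-labeled Runt domain protein; amount: 100 nM per protein; buffer or medium: Tris 50 mM pH 7.5, KCl, K2SO4, 0.01% BSA; read-out: loss of energy transfer signal; detection: FRET fluorescence; controls: 5 µM unlabeled CBFb as full-inhibition high control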
RanGTP-Impb inh: inhibitors of RanGTP-importin-beta interaction, primary screen, biochemical, FRET, CFP-Ran, YFP-importin-beta, homogeneous; inhibition, % (concentration not given with the values); cell-free CFP-Ran/YFP-importin-beta FRET ratio; AID 2216; hit rate 1.1% among 300,000;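 active = more than half of the replicate wells show a fall in the fluorescence ratio signal beyond about 16%, limit read from the data, passing the limit was not always enough; inconclusive = exactly half of the replicate wells pass the set limit; inactive = fewer than half of replicates pass the limit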;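 note: 0% = DMSO wells and 100% = Ran loaded with GDP instead of GTP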
EBV gp42 block: inhibitors of Epstein-Barr virus glycoprotein 42. Q1HVG2. Fluorescence polarization binding assay, mP read-out. inhibition, % (tested at 21.74 µM). hit rate 0.42% among 220,000. AID 1085
MEX-5 binding: C. elegans MEX-5 TCR-2 RNA binding activity; hit rate 0.38% among 300,000; activity score (negative = inhibition of binding), % at 10 µM; AID 1832; MEX-5/FITC-TCR2 RNA binding, fluorescence polarization; active compounds read low; Q9XUB2;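 active = inhibition past about -25% in most replicates, and total fluorescence under double the plate's negative control median, limit read from the data; inconclusive = replicates evenly split on the limit, or fluorescence at least double controls; inactive = too little inhibition in most replicates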;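 note: 0% = DMSO and -100% = 5 µM competing unlabeled TCR2 RNA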
PKD1 inh: PKD1 (human) kinase inhibition; hit rate 0.056% among 200,000; PKD1 kinase fluorescence polarization assay; inhibition, % (concentration not given with the values); AID 797
YIC counter: counter-screen for RanGTP-importin-beta inhibitors: YIC FRET probe | AID 435026 | hit rate 40% among 1,000 | shares compounds with RanGTP-Impb inh | IC50, µM | Purified YIC probe, intramolecular FRET ratio YFP/CFP;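 active = fitted half-maximal inhibitory concentration no more than tenfold above the top dose tested; inconclusive = flat fit with 30 to 70% activity, or poor fit; inactive = half-maximal concentration beyond tenfold above the top dose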
* = called active by the depositor; ? = inconclusive; . = not tested or not shown. Cut-off read from the data, not from the text of the source, unless noted: active = inhibition above about 50%; inactive = the rest.

SMILES	Runt-SMMHC FRET	Runt-CBFb FRET	RanGTP-Impb inh	EBV gp42 block	MEX-5 binding	PKD1 inh	YIC counter
COc1ccc(OC(=O)C2CC(=O)N(c3ccc(C)cc3)C2)cc1 (stereo not drawn)	5	-2	22*	-19	-1	7	>50
Nc1nonc1-n1nnc(C(=O)N/N=C/c2ccccc2)c1CSc1ccc(Cl)cc1	-4	1	17*	2	-1	-10	>50
COc1ccc(N2C(=O)CC(C#N)=C2N)cc1	-7	-4	18*	-10	-5	3	>50
CCOC(=O)C1CCN(c2cc(=O)n(C3CCCCC3)c(=O)[nH]2)CC1	3	-2	51*	5	4	8	>50
N#Cc1cc2cc3c(cc2nc1N1CCOCC1)OCO3	109*	97*	39*	5	-2	-3	9*
O=C(NCc1ccccc1Cl)C1CCCN1S(=O)(=O)c1ccccc1F (stereo not drawn)	.	.	-2	.	-8	.	.
Cc1ccc(N2C(=O)[C@@H]3[C@H](C2=O)C2c4ccccc4C=CN2[C@@H]3C(=O)c2ccco2)c(C)c1 (stereo partly drawn)	-46	-26	?	.	5	4	.
Cc1ccc(C(=O)OCCOc2cccc(Cl)c2)cc1S(=O)(=O)N1CCOCC1	.	.	5	.	2	.	.
COc1cccc(-c2cc(C(=O)NC3CC3)c3ccccc3n2)c1	.	.	19*	.	0	.	>50
C=CCn1c(SCC(=O)Nc2sccc2C(N)=O)nc2ccccc2c1=O	0	-1	19*	-17	-2	0	>50
CCN(Cc1ccccc1)C(=O)CCS(=O)(=O)c1ccc2c(c1)CCN2C(C)=O	.	.	1	.	-2	.	.
COc1ccc(CSC2=CS(=O)(=O)c3ccccc3N2)cc1	0	-1	2	6	-1	0	.
Cc1csc(NC(=O)c2cccs2)n1	-4	3	4	-5	0	2	.
COc1ccc2nc(SCC(N)=O)cc(C)c2c1	2	0	2	-5	1	6	.
COC(=O)C1=CN(Cc2ccccc2)C=C(C(=O)OC)C1c1ccc(O)c(OC)c1	.	.	28*	.	0	.	>50
COc1ccc(S(=O)(=O)N(C)c2ccc(OC(=O)C(C)Oc3ccc(F)cc3)cc2)cc1 (stereo not drawn)	.	.	0	.	2	.	.
N#Cc1cc(NCC2CCCO2)c([N+](=O)[O-])cc1C#N (stereo not drawn)	-1	0	23*	2	-10	-11	>50
C/C(=N\NC(=O)c1ccccc1)c1ccc(NC(=O)c2cccs2)cc1	2	0	7	9	-2	-3	.
O=C(Cn1ccc2cc(S(=O)(=O)N3CCCCC3)ccc21)NCc1ccccc1F	.	.	-1	.	2	.	.
CN(C)S(=O)(=O)c1ccc(N2CCCC2)c(C(=O)NC(c2ccccc2)c2ccccc2)c1	-5	-2	19*	-53	0	-6	>50
CCOC(=O)C1CCN(C(=O)COc2ccc(S(=O)(=O)N3CCOCC3)cc2C)CC1	.	.	2	.	-1	.	.
N#C/C(=C(\O)c1ccco1)c1ccccn1	-6	0	-2	-12	2	8	.
CC(C)Sc1n[nH]c(=O)n1-c1ccccc1	2	1	?	0	1	.	.
Cn1c(SCc2cccc([N+](=O)[O-])c2)nc2c(c1=O)SCC2	-1	0	16*	-5	1	-3	>50
CCc1ccc(NC(=O)C(=O)NNC(=O)c2ccc(OC)cc2)cc1	.	.	-4	.	2	.	.
O=c1[nH]c(-[n+]2ccc3ccccc3c2)c(/C=N/N=C(\[O-])c2ccccc2)s1	.	.	25*	.	-8	.	>50
CN(C)S(=O)(=O)c1cccc(NC(=S)N/N=C/c2cccc(O)c2)c1	2	3	-2	2	1	-3	.
CCOC(=O)CCC(=O)Nc1ccccc1C(N)=O	-1	0	6	-4	3	-8	.

Screening results deposited in PubChem by several laboratories.
